Results: ChEMBL document CHEMBL1135537, “Design, synthesis, and biological evaluation of indolequinone phosphoramidate prodrugs targeted to DT-diaphorase” (2002)

How the values were obtained:
BE = experiment: Inhibitory concentration that reduces clonogenic survival by 2 log units (99%) 2-hour after drug treatment in BE human colon carcinoma cell line.; format: functional
Summary of the method: (§1)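 Clonogenic assay. Exponentially growing cells at 1–1.2 × 10^5 cells/mL in serum-free MEM with 0.02 M HEPES were exposed for 2 h at 37 °C, 5% CO2, to five final concentrations. Ethanol was the vehicle at 1% final, with an ethanol-only control. Cells were then rinsed, plated at 2–3 densities in five replicates and grown 10 days. Crystal-violet-stained colonies of ≥50 cells were counted, and LC99 was read from log surviving fraction versus concentration. Runs were done at least twice and averaged.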

MIA PaCa-2 = experiment: Growth inhibitory activity against PaCa-2 human solid tumor cell line using MTT assay; format: functional
Summary of the method: (§2)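 MTT assay. Cells were seeded at (1-2) × 10^4 per well and left to attach for 24 h. Compound was taken up in DMSO and serially diluted in medium, keeping final DMSO at 1% or less, then exposed for 72 h. MTT was added for 4–5 h, formazan was dissolved in DMSO, and absorbance was read at 570 nm. GI50 was taken from percent-of-control versus concentration plots; each compound was assayed twice and the results averaged.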

PC-3 = experiment: Growth inhibitory activity against human PC-3 cell line using MTT assay.; format: functional; summary of the method: as §2
A549 = experiment: Growth inhibitory activity against A549 human solid tumor cell line using MTT assay; format: functional; summary of the method: as §2
HT-29 [1] = experiment: Inhibitory concentration that reduces clonogenic survival by 2 log units (99%) 2-hour after drug treatment in HT-29 human colon carcinoma cell line.; format: functional; summary of the method: as §1
A498 = experiment: Growth inhibitory activity against A498-2LM human solid tumor cell line using MTT assay; format: functional; summary of the method: as §2
[2] = Selectivity ratio of LC99 of BE to LC99 of HT-29; format: functional
Summary of the method: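 Ratio of the BE LC99 to the HT-29 LC99, both from a 2 h clonogenic exposure in serum-free MEM/HEPES with 1% ethanol vehicle. Colonies of ≥50 cells were counted after 10 days, and LC99 was taken from log surviving fraction versus concentration plots.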

UMUC3 = experiment: Growth inhibitory activity against UMUC3 human solid tumor cell line using MTT assay; format: functional; summary of the method: as §2
MDA-MB-231 = experiment: Growth inhibitory activity against human MDA-231 cell line using MTT assay.; format: functional; summary of the method: as §2
HT-29 [3] = experiment: Growth inhibitory activity against HT-29 human solid tumor cell line using MTT assay; format: functional; summary of the method: as §2
[4] = target: NAD(P)H dehydrogenase [quinone] 1 (Homo sapiens) (UniProt P15559); experiment: Kinetic parameter Kcat was reported against DT-diaphorase
Summary of the method: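 Recombinant purified human DTD in Tris buffer (0.05 M, pH 7.6) with dithiothreitol (0.01 mM), NADH (1 mM), cytochrome c (55 μM) and varied indolequinone in DMSO. Run at 25 °C, started with enzyme, in triplicate. Cytochrome c reduction was followed at 550 nm, with no-enzyme background rates. kcat came from Hanes plots of initial linear rates (ε 1.85 × 10^4 M-1 cm-1). Values average ≥2 experiments.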

Chain of NAD(P)H dehydrogenase [quinone] 1 (Homo sapiens) (P15559 whole entry): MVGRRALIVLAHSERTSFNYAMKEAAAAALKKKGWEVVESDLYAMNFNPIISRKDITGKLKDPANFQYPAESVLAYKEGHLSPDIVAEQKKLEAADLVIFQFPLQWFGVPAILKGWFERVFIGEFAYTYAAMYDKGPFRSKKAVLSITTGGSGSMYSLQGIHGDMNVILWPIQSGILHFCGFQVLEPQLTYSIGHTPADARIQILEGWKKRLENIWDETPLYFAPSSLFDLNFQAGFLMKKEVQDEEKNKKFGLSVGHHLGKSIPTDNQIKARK

| Compound | LC99 (BE) | GI50 (MIA PaCa-2) | GI50 (PC-3) | GI50 (A549) | LC99 (HT-29 [1]) | GI50 (A498) | Selectivity [2] | GI50 (UMUC3) | GI50 (MDA-MB-231) | GI50 (HT-29 [3]) | k cat [4] |
| --- | --- | --- | --- | --- | --- | --- | --- | --- | --- | --- | --- |
| COC1=CC(=O)c2c(c(COP(=O)(N(C)CCBr)N(C)CCBr)cn2C)C1=O | 0.14 µM | 25 nM | 66 nM | 23 nM | 0.07 µM | 340 nM | 2 | 2 nM | 40 nM | 65 nM |  |
| COC1=CC(=O)c2c(cc(CO)n2C)C1=O |  |  |  |  |  |  |  |  |  |  | 77 s⁻¹ |
| COC1=CC(=O)c2c(cc(COP(N)(=O)N3CCOCC3)n2C)C1=O (stereo unspecified) | >100 µM | 10000 nM | 14000 nM | 45000 nM | >100 µM | 12000 nM |  | 10000 nM | 13000 nM | 15000 nM | 4.9 s⁻¹ |
| COC1=CC(=O)c2c(cc(COC(C)=O)n2C)C1=O | >100 µM | 35000 nM | > 38000 nM | 26000 nM | >100 µM | 34000 nM |  | 9600 nM | > 38000 nM | 34000 nM | 30 s⁻¹ |
| COC1=CC(=O)c2c(c(CO)cn2C)C1=O |  |  |  |  |  |  |  |  |  |  | 136 s⁻¹ |
| COC1=CC(=O)c2c(c(COC(C)=O)cn2C)C1=O | 5.3 µM | 4 nM | 5 nM | 440 nM | 0.54 µM | 37 nM | 10 | 7 nM | 250 nM | 3 nM | 4 s⁻¹ |
| COC1=CC(=O)c2c(cc(COP(N)(=O)N(CCBr)CCBr)n2C)C1=O (stereo unspecified) | 4.2 µM | 15 nM | 490 nM | 3 nM | 0.077 µM | 200 nM | 65 | 2 nM | 1600 nM | 61 nM | 1.6 s⁻¹ |
| CC1=CC(=O)c2ccccc2C1=O |  |  |  |  |  |  |  |  |  |  | 960 s⁻¹ |
| COC1=CC(=O)c2c(cc(COP(N)(=O)N(CCCl)CCCl)n2C)C1=O (stereo unspecified) | 7.6 µM | 31 nM | 260 nM | 22 nM | 0.11 µM | 980 nM | 69 | 10 nM | 870 nM | 210 nM | 2.6 s⁻¹ |
| COC1=CC(=O)c2c(c(COP(N)(=O)N(CCBr)CCBr)cn2C)C1=O (stereo unspecified) | 0.47 µM | 220 nM | 650 nM | 400 nM | 0.24 µM | 1000 nM | 2 | 10 nM | 190 nM | 240 nM |  |
| COC1=CC(=O)c2c(cc(COP(=O)(N(C)CCBr)N(C)CCBr)n2C)C1=O | 2 µM | 8 nM | 940 nM | 1700 nM | 0.35 µM | 2300 nM | 6 | 17 nM | 840 nM | 200 nM | 1.28 s⁻¹ |
| COC1=CC(=O)c2c(c(COP(N)(=O)N3CCOCC3)cn2C)C1=O (stereo unspecified) | >100 µM | 9800 nM | 15000 nM | 12000 nM | >100 µM | 1200 nM |  | 8200 nM | 9300 nM | 7700 nM |  |
